Hits are enriched below; roughly 2.8% of the tested compounds scored in any of these assays.
E-selectin induc: induces E-selectin expression in human endothelial cells; HUVEC E-selectin immunofluorescence imaging; normalized: neutral wells 0, TNF-alpha wells 100; AID 686992; P16581; activation, % at 7.58 µM; hit rate 0.37% among 260,000;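 active = mean E-selectin-positive cell signal at least 10% of the positive control, reached in at least 60% of replicates, without over 20% cell loss; inconclusive = no rule given, readout overlaps actives, possibly toxicity-flagged; inactive = the rest, including those meeting only one limit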
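Test system: HUVEC | Signal: Immunofluorescence imaging | Read-out: Percent E-selectin-positive cells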
DENV2 CPE: protects cells from dengue virus 2 cytopathic effect | DENV2-infected cells, cytopathic effect rescue, plate reader | CPE inhibition, % at 9.99 µM | hit rate 1.7% among 350,000 | AID 651640; in the data active = CPE inhibition above about 20%, passing the limit was not always enough; inconclusive = no clear call, values can overlap the other calls; tested in BHK-21 cells;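 also: 0% = median of neutral control wells and 100% = median of positive control wells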
SIRT5 block: blocks human SIRT5 desuccinylation of peptide. inhibition, % at 15 µM. AID 652115. Purified SirT5, succinyl-peptide AMC, trypsin-coupled fluorescence. Q9NXA8. hit rate 1.1% among 330,000; in the data active = inhibition above about 15%; inconclusive = no clear call, values can overlap the other calls
Target sequence (Q9NXA8 whole entry, looked up): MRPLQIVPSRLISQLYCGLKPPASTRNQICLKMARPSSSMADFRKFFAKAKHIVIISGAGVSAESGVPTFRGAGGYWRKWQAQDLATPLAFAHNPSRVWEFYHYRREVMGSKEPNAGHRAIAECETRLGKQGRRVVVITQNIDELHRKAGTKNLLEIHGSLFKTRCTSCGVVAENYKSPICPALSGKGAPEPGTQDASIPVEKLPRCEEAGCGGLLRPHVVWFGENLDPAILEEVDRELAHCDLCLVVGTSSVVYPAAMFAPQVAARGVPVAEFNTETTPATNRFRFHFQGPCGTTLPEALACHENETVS
Starred values were filed as active, the others as inactive; ? = inconclusive; . = not tested or not shown.

SMILES | E-selectin induc | DENV2 CPE | SIRT5 block
C[C@@H]1CN([C@H](C)CO)C(=O)c2cccc(NS(=O)(=O)c3ccc(F)cc3)c2O[C@@H]1CN(C)Cc1ccccc1 | 0 | -5 | 6
O=C(Cc1ccccn1)N[C@H]1C=C[C@@H](CC(=O)N2CCCCC2)O[C@H]1CO | 0 | 12 | 1
Cc1ccccc1-c1cnc(C(O)c2cccc(C)c2C)[nH]1 (stereo not drawn) | 0 | 21* | -1
CCN(C)C1CN(Cc2cn(Cc3ccccc3)nn2)S(=O)(=O)C1 (stereo not drawn) | 0 | 21* | -1
C[C@@H]1CN([C@H](C)CO)C(=O)c2cc(NC(=O)Nc3ccc(F)cc3)ccc2O[C@@H](C)CCCCO[C@H]1CN(C)S(=O)(=O)c1ccc(Cl)cc1 | 2 | -9 | 7
COc1cccc(C(=O)Nc2ccc3nc4n(c(=O)c3c2)CCCC4)c1 | 0 | 18 | -3
COc1ccc(CCNC2CC(=O)N(C3CCCCC3)C2=O)cc1OC (stereo not drawn) | 1 | 26* | -2
C[C@H](CO)N1C[C@H](C)[C@H](CN(C)Cc2ccc(C(=O)O)cc2)Oc2ccc(N(C)C)cc2C1=O | -6 | . | .
Cc1ccc(S(=O)(=O)N(C)C[C@@H]2OCCCC[C@H](C)Oc3ccc(N(C)C)cc3C(=O)N([C@@H](C)CO)C[C@@H]2C)cc1 | 0 | -10 | 6
COc1cccc(S(=O)(=O)Nc2ccc3c(c2)C(=O)N(C)C[C@@H](OC)[C@H](C)CN[C@@H](C)CO3)c1 | 0 | -4 | -1
N#C[C@@H]1[C@H](c2ccc(-c3cncnc3)cc2)[C@@H](CO)N1C(=O)CN1CCOCC1 | 0 | 50* | 1
CO[C@H]1CN(C)C(=O)c2cc(NC(=O)c3cnccn3)ccc2OC[C@H](C)NC[C@H]1C | 0 | 27* | -2
CC(=O)Nc1ccc2c(c1)C(=O)N(C)[C@@H]1CC[C@H](CC(=O)NCC3CC3)O[C@H]1CO2 | 0 | 5 | -1
O=C(c1cccc(F)c1)N1CCCC(C(=O)N2CCCCCC2)C1 (stereo not drawn) | . | 3 | 27*
O=C(C[C@@H]1CC[C@H]2[C@@H](COC[C@H](O)CN2C(=O)c2ccncc2)O1)NCc1cccc(F)c1 | 0 | 0 | .
O=C(C[C@@H]1CC[C@H]2[C@@H](COC[C@@H](O)CN2Cc2ccc(Cl)cc2)O1)Nc1nccs1 | 0 | 5 | -1
O=C1COCCOCCOCC(=O)NCCN1 | . | 8 | 1
O=C(C[C@@H]1CC[C@H](NC(=O)Nc2ccccc2F)[C@H](CO)O1)NCc1ccc(-c2ccccc2)cc1 | 0 | -1 | 5
COCC#Cc1cnc2c(c1)C(=O)N([C@H](C)CO)C[C@H](C)[C@@H](CN(C)Cc1ccc(F)cc1)O2 | 1 | 12 | -8
C[C@H]1CCCCO[C@H](CN(C)S(=O)(=O)c2cccs2)[C@@H](C)CN([C@@H](C)CO)C(=O)c2cc(NC(=O)c3ccccc3)ccc2O1 | 0 | 36* | .
COc1ccc(CN2CC3(C2)CN(Cc2ccc4c(c2)OCO4)[C@@H](CO)c2[nH]c4cc(OC)ccc4c23)cc1 | -1 | -35 | .
Cc1noc(C)c1NC(=O)N(C)C[C@@H]1Oc2ccc(NS(=O)(=O)c3cn(C)cn3)cc2CC(=O)N([C@@H](C)CO)C[C@H]1C | . | 5 | 5
CC1(C)CC(=O)c2cc(C(=O)NNc3ccccc3)c(=O)n(-c3ccccc3)c2C1 | 1 | 3 | 21*
CCOC(=O)[C@@H]1[C@H]2COc3cc(OC)ccc3[C@H]2N2C(=O)N(c3cccc(F)c3)C(=O)[C@]12C | 1 | 104* | .
CC(=O)Nc1cccc(NC(=O)CSc2ncc(C(=O)Nc3ccc(F)cc3)c(=O)n2C)c1 | 0 | -4 | -2
SMILES | E-selectin induc | DENV2 CPE | SIRT5 block
O=C(NCC[C@@H]1CC[C@H](NC(=O)c2ccccc2F)[C@H](CO)O1)c1ccc2c(c1)OCO2 | 0 | -3 | 4
CCC(=O)N1CC2(C1)CN(C(=O)Nc1ccc(F)cc1)[C@H](CO)c1c2c2ccc(OC)cc2n1C | 0 | 80* | .
Cc1cc(C)c2nc(C)cc(N/N=C/c3ccc(O)cc3)c2c1 | . | -16 | 3
CO[C@H]1CN(C)C(=O)c2cc(NC(=O)c3ccc(Oc4ccccc4)cc3)ccc2OC[C@@H](C)NC[C@@H]1C | 0 | 7 | -5
CCN(CC)CCCNc1nc(C)cc(COC)c1C#N | 1 | 45* | -6
Cc1ccccc1-c1ccc([C@H]2[C@H](CO)N3C(=O)CN(C(=O)Cc4ccccn4)C[C@@H]23)cc1 | 0 | 12 | 0
CC(C)C#Cc1cnc2c(c1)C(=O)N([C@H](C)CO)C[C@@H](C)[C@H](CN(C)C(=O)Cc1ccccn1)O2 | 0 | 5 | 14
CCc1ccccc1NC(=O)CSc1n[nH]c(-c2cccnc2)n1 | 0 | -3 | -3
CC1(c2nnc(Cc3ccccc3)o2)CC(c2ccc(Br)cc2)=NO1 (stereo not drawn) | 0 | . | .
COC(=O)C(CC(=O)c1ccc(Cl)cc1)c1ccccc1 (stereo not drawn) | . | 6 | 0
COc1ccc(-c2nc(-c3cccnc3)no2)cc1OC | 0 | 11 | 1
C[C@@H]1CCCCO[C@H](CN(C)C(=O)Cc2ccccc2)[C@H](C)CN([C@@H](C)CO)C(=O)c2cc(NC(=O)CCCN(C)C)ccc2O1 | 0 | 5 | -4
CCNC(=O)C[C@@H]1CC[C@H]2[C@@H](COc3ccc(NC(=O)Nc4cccc(F)c4)cc3C(=O)N2C)O1 | 0 | 2 | -2
Cc1ccc2nc(-c3cccc(Br)c3)c(Cc3cccc(Cl)c3)n2c1 | . | 54* | -1
CCCN(C)C[C@@H]1OCCCC[C@H](C)Oc2ccc(NC(=O)Nc3ccc(C(F)(F)F)cc3)cc2C(=O)N([C@@H](C)CO)C[C@@H]1C | 0 | 2 | -4
C[C@@H]1CCCCO[C@H](CN(C)Cc2ccc(Cl)c(Cl)c2)[C@@H](C)CN([C@@H](C)CO)C(=O)c2cc(N(C)C)ccc2O1 | 0 | 15 | -6
CCCNC(=O)[C@H]1[C@H](CO)[C@H]2Cn3c(ccc(-c4ccncc4)c3=O)[C@@H]1N2CC1CC1 | -2 | . | .
O=C(Nc1nccs1)c1cccc2ccccc12 | . | 5 | 18*
Cc1cc(C)c2nc(N3C(=O)C(O)=C(C(=O)c4ccco4)C3c3ccc(O)cc3)sc2c1 (stereo not drawn) | . | 5 | 17*
CCCNC(=O)N1CC2(CN(S(=O)(=O)c3ccccc3)C2)c2c(n(C)c3cc(OC)ccc23)[C@@H]1CO | 0 | 2 | 0
C[C@@H]1CN([C@H](C)CO)C(=O)c2cc(-c3ccncc3)cnc2O[C@@H]1CN(C)C(=O)C1CCC1 | 0 | . | .
COC(=O)C[C@@H]1CC[C@@H]2[C@H](COC[C@@H](O)CN2S(=O)(=O)c2ccccc2C)O1 | 0 | 5 | -3
O=C1COCCOCCOCCOCC(=O)NCCN1 | -1 | 26* | -3
Cc1cc(N2CCN(C)CC2)nc2ccc(NC(=S)N3CCCCCC3)cc12 | 0 | 5 | 20*
CC(C)C(=O)Nc1ccc2c(c1)C(=O)N(C)[C@@H]1CC[C@@H](CC(=O)NCC3CC3)O[C@@H]1CO2 | 0 | -1 | -5

Screening results from PubChem BioAssay.
